{"source": "ChEMBL document CHEMBL1123087", "about": "“Synthesis and antimetastatic properties of stereoisomeric tricyclic bis(dioxopiperazines) in the Lewis lung carcinoma model” (1985)", "type_in_all_cases": "functional", "key": {"Mus musculus [1]": {"species": "Mus musculus", "experiment": "Autopsy data was evaluated as average lung weight, mg", "in_short": "(§1)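 BDF1 female mice (19–21 g); Lewis lung carcinoma, 10⁶ cells implanted im in the leg on day 0, and the tumor-bearing leg amputated on day 8. Dosing after amputation was 160 mg/kg ip from day 8, Q2Dx4, given as a saline suspension. Survival was tracked to day 40. Mice dying and those killed on day 40 were autopsied for body weight, lung weight and metastasis counts (<2 mm, >2 mm). Survival was reported as median survival time and %ILS, with ≥25% ILS counted as active.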"}, "Mus musculus [2]": {"species": "Mus musculus", "experiment": "Autopsy data was evaluated as average number of metastasis in <2 mm", "in_short": "as §1"}, "Mus musculus [3]": {"species": "Mus musculus", "experiment": "Autopsy data was evaluated as average number of metastasis in >2 mm", "in_short": "as §1"}, "Mus musculus [4]": {"species": "Mus musculus", "experiment": "Autopsy data was evaluated as average body weight/g", "in_short": "as §1"}, "Mus musculus [5]": {"system": "Mus musculus", "experiment": "Effect on postoperative lewis lung carcinoma model, was evaluated as increase in life span on BDF1 female mice, administered intraperitoneally", "in_short": "as §1"}, "Mus musculus [6]": {"system": "Mus musculus", "experiment": "Effect on postoperative lewis lung carcinoma model, was evaluated as […] on BDF1 female mice, administered intraperitoneally", "design": "unit not given beside the values", "in_short": "as §1"}}, "data": [{"smiles": "O=C1CN2C[C@@H]3C(=O)N(CN4CCOCC4)C(=O)CN3C[C@@H]2C(=O)N1CN1CCOCC1", "values": [{"measurement": "Average lung weight", "setting": "Mus musculus [1]", "result": 358, "unit": "mg"}, {"measurement": "Average No. of metastasis", "setting": "Mus musculus [2]", "result": 0}, {"measurement": "Average No. of metastasis", "setting": "Mus musculus [3]", "result": 6}, {"measurement": "Average body weight", "setting": "Mus musculus [4]", "result": 19.2, "unit": "g"}, {"measurement": "Increase in life span", "setting": "Mus musculus [5]", "result": ">48", "unit": "%"}, {"measurement": "MST", "setting": "Mus musculus [6]", "result": ">40"}]}, {"smiles": "O=C1CN2C[C@@H]3C(=O)NC(=O)CN3C[C@@H]2C(=O)N1", "values": [{"measurement": "Average lung weight", "setting": "Mus musculus [1]", "result": 640, "unit": "mg"}, {"measurement": "Average No. of metastasis", "setting": "Mus musculus [2]", "result": 0}, {"measurement": "Average No. of metastasis", "setting": "Mus musculus [3]", "result": 22}, {"measurement": "Average body weight", "setting": "Mus musculus [4]", "result": 19.3, "unit": "g"}, {"measurement": "Increase in life span", "setting": "Mus musculus [5]", "result": 4, "unit": "%"}, {"measurement": "MST", "setting": "Mus musculus [6]", "result": 28}]}, {"smiles": "O=C1CN2C[C@H]3C(=O)NC(=O)CN3C[C@@H]2C(=O)N1", "values": [{"measurement": "Average lung weight", "setting": "Mus musculus [1]", "result": 853, "unit": "mg"}, {"measurement": "Average No. of metastasis", "setting": "Mus musculus [2]", "result": 0}, {"measurement": "Average No. of metastasis", "setting": "Mus musculus [3]", "result": 48}, {"measurement": "Average body weight", "setting": "Mus musculus [4]", "result": 16.9, "unit": "g"}, {"measurement": "Increase in life span", "setting": "Mus musculus [5]", "result": 4, "unit": "%"}, {"measurement": "MST", "setting": "Mus musculus [6]", "result": 28}]}, {"smiles": "O=C1CN2C[C@H]3C(=O)N(CN4CCOCC4)C(=O)CN3C[C@@H]2C(=O)N1CN1CCOCC1", "values": [{"measurement": "Average lung weight", "setting": "Mus musculus [1]", "result": 700, "unit": "mg"}, {"measurement": "Average No. of metastasis", "setting": "Mus musculus [2]", "result": 0}, {"measurement": "Average No. of metastasis", "setting": "Mus musculus [3]", "result": 38}, {"measurement": "Average body weight", "setting": "Mus musculus [4]", "result": 18.9, "unit": "g"}, {"measurement": "Increase in life span", "setting": "Mus musculus [5]", "result": "<0", "unit": "%"}, {"measurement": "MST", "setting": "Mus musculus [6]", "result": 26}]}]}
